Data as given in ChEMBL document CHEMBL1156929, “Synthesis, biological evaluation, and molecular modeling of 1-benzyl-1H-imidazoles as selective inhibitors of aldosterone synthase (CYP11B2)” (J Med Chem, 2010).

Columns and labels:
[1] = biological target: T1, Cytochrome P450 11B2, mitochondrial (Homo sapiens, UniProt P19099); assay: Inhibition of human CYP11B2 expressed in chinese hamster V79 cells; format: cell-based
T1 sequence (P19099 whole entry): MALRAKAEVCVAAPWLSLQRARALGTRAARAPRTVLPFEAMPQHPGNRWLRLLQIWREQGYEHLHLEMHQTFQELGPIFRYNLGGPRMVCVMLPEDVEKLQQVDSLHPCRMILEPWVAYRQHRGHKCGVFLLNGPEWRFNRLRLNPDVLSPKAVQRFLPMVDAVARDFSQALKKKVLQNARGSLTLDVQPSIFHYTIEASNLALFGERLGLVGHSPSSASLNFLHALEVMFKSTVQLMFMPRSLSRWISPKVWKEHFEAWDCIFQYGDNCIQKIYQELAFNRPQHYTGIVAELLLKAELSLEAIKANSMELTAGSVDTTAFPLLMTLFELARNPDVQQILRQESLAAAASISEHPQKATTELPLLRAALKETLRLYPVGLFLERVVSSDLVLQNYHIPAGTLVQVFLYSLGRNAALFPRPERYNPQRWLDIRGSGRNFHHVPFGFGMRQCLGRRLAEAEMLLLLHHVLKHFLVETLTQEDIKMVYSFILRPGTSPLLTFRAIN
How it was run: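 Confluent V79 cells stably overexpressing human CYP11B2, 37 °C, 5% CO2. […] Steroids were extracted from medium with diethylether at pH 10.5 and quantified by HPLC (UV 243 nm) using peak-area ratios to methylprednisolone internal standard. IC50 from at least five concentrations, fitted to vi = v0/(1+I/IC50).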

[2] = biological target: T2, Cytochrome P450 11B1, mitochondrial (Homo sapiens, UniProt P15538); assay: Inhibition of human CYP11B1 expressed in chinese hamster V79 cells; format: cell-based
T2 sequence (P15538 whole entry): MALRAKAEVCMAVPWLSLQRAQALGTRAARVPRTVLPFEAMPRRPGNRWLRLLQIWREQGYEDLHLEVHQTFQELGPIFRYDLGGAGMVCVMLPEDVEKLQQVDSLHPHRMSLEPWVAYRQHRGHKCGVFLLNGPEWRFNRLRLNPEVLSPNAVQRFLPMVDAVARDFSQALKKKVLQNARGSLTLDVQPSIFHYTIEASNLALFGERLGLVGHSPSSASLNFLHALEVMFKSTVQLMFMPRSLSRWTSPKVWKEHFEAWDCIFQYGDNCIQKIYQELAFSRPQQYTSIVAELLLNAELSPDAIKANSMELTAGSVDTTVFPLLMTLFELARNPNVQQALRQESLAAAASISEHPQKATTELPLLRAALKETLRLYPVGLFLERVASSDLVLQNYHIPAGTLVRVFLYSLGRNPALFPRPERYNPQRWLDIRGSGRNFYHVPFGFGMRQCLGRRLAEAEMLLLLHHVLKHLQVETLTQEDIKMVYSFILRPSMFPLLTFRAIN

Compound | IC50 ([1]; read-out: IC50) [nM] | IC50 ([2]; read-out: pIC50 (converted)) [nM] | IC50 ([2]; read-out: IC50) [nM] | IC50 [1] [nM]
N#Cc1ccc(Cn2cncc2CO)cc1 | 29 | 282 |  | 
N#Cc1ccc(Cn2cncc2Br)cc1 | 23 |  | 73 | 
COC(=O)CCc1cncn1Cc1ccc(F)cc1 | 50 |  | 104 | 
COC(=O)CCc1cncn1Cc1ccccc1 | 193 |  | 326 | 
OCCCc1cncn1Cc1ccc(Br)cc1 | 6.2 |  | 18 | 
Cc1cccc(-c2cncn2Cc2ccc(C#N)cc2)c1 | 5.2 |  | 6.2 | 
COC(=O)CCc1cncn1Cc1ccc(OC)cc1 | 121 |  | 111 | 
CCOC(=O)c1cncn1[C@H](C)c1ccccc1 [ETOMIDATE] | 1.7 |  |  | 
N#Cc1ccc(Cn2cncc2-c2ccccc2)cc1 |  |  | 28 | 
Clc1ccc(Cn2cncc2-c2ccccc2)cc1 | 5.8 |  | 25 | 
Fc1cccc(Cn2ccnc2)c1 | 815 |  | 206 | 
Fc1ccc(Cn2cncc2-c2ccccc2)cc1 | 11 |  | 16 | 
OCCCc1cncn1Cc1ccc(Cl)cc1 | 55 |  | 44 | 
N#Cc1cccc(Cn2ccnc2)c1 | > 1000 |  | > 1000 | > 1000
Cc1cncn1Cc1ccc(C#N)cc1 | 12 |  |  | 
N#Cc1ccc(Cn2cncc2-c2ccncc2)cc1 | 407 |  | 307 | 
COC(=O)CCc1cncn1Cc1ccc(Cl)cc1 | 177 |  | 123 | 
COC(=O)c1cncn1Cc1ccc(C#N)cc1 | 7 |  |  | 
COc1ccc(Cn2cncc2CCCO)cc1 | 59 |  |  | 
Clc1cccc(Cn2ccnc2)c1 | 457 |  | 151 | 
OCc1ccc(Cn2ccnc2)cc1 | > 1000 |  | 695 | > 1000

Compound | IC50 ([1]; read-out: IC50) [nM] | IC50 ([2]; read-out: pIC50 (converted)) [nM] | IC50 ([2]; read-out: IC50) [nM] | IC50 [1] [nM]
Nc1ccc(Cn2ccnc2)cc1 | > 1000 |  | 236 | > 1000
Cc1ccc(-c2cncn2Cc2ccc(C#N)cc2)cc1 | 117 |  | 130 | 
COc1ccc(Cn2cncc2-c2ccccc2)cc1 | 14 |  | 11 | 
N#Cc1ccc(Cn2cncc2CCCO)cc1 | 13 |  | 48 | 
Fc1ccc(Cn2ccnc2)cc1 | 330 |  | 494 | 
Nc1cccc(Cn2ccnc2)c1 | 600 |  | 390 | 
OCCCc1cncn1Cc1ccccc1 | 286 |  | 181 | 
OCc1cccc(Cn2ccnc2)c1 | 1170 |  | 206 | 
c1ccc(Cn2ccnc2)cc1 [BENZYLIMIDAZOLE] | 1800 |  | 709 | 
c1ccc(Cn2cncc2-c2ccccc2)cc1 | 11 |  | 4.8 | 
N#Cc1ccc(Cn2cncc2-c2ccc(F)cc2)cc1 | 25 |  | 27 | 
N#Cc1ccc(Cn2ccnc2)cc1 | 372 |  | 368 | 
Brc1ccc(Cn2cncc2-c2ccccc2)cc1 | 5.1 |  | 7 | 
N#Cc1ccc(Cn2cncc2-c2cccc(F)c2)cc1 |  | 32.4 |  | 
Clc1ccc(Cn2ccnc2)cc1 | > 1000 |  | > 1000 | > 1000
Cc1ccccc1-c1cncn1Cc1ccc(C#N)cc1 | 3.7 |  | 5.7 | 
OCCCc1cncn1Cc1ccc(F)cc1 | 16 |  |  | 
Brc1ccc(Cn2ccnc2)cc1 | 479 |  | 211 | 
Brc1cccc(Cn2ccnc2)c1 | 365 |  | 143 | 
N#Cc1ccc(Cn2cncc2-c2ccccc2F)cc1 | 2.3 |  | 20 | 
